Tests used:
[1] = target: T1, Estrogen receptor (Homo sapiens) (UniProt P03372); assay: Inhibition of ER-alpha (unknown origin) transcriptional activity expressed in ER-negative human SKBR3 cells coexpressing ERE assessed as change in reporter gene activity after 40 hrs in presence of estradiol relative to control; type: cell-based; parameters: concentration or dose not given beside the values; conditions: SK-BR-3
T1 sequence (whole entry): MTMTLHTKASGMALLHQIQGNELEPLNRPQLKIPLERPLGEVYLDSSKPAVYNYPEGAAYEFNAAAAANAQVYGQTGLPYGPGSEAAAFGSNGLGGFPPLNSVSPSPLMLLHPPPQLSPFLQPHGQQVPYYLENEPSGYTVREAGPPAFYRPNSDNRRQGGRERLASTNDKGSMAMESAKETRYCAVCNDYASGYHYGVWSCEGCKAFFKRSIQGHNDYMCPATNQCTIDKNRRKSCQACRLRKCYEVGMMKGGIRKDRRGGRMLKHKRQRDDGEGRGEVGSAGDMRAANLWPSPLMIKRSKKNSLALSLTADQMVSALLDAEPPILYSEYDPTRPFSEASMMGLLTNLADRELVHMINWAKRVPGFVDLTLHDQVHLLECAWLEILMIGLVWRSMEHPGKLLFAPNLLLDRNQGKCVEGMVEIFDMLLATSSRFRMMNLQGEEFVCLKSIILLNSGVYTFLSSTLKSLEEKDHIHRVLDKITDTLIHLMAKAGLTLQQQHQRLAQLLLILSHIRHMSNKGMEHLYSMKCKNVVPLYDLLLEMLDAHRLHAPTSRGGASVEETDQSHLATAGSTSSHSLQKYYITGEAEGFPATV
Procedure, shortened: (§1)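 ER-negative SKBR3 cells cotransfected with 3xERE-TATA-luciferase, RST7-ERα and pCMV-β-gal for normalization. […] Scored as >50% decrease or increase at <20, 20–50 or >50 μM, or <20% change. 4-hydroxytamoxifen as antagonist control. Cell death above 50 μM flagged.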

[2] = target: T1, Estrogen receptor (Homo sapiens); assay: Competitive inhibition of ER-alpha (unknown origin)-GRIP1 interaction expressed in human HepG2 cells assessed as change in reporter gene activity after 40 hrs relative to control; type: cell-based; parameters: concentration or dose not given beside the values
Procedure, shortened: (§2)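 HepG2 cells transfected with VP16-ERα, Gal4-DBD-fused GRIP1 LxxLL2 peptide and 5xGal4Luc3 reporter. […] Scored as >50% decrease or increase at <20, 20–50 or >50 μM, or <20% change. 4-hydroxytamoxifen as antagonist control. Cell death and precipitation flagged.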

[3] = target: T1, Estrogen receptor (Homo sapiens); assay: Inhibition of ER-alpha (unknown origin) transcriptional activity expressed in ER-negative human SKBR3 cells coexpressing ERE assessed as increase in reporter gene activity at <20 uM after 40 hrs relative to control; type: cell-based; parameters: scale not given: the % may be the effect or the level left; conditions: SK-BR-3; procedure, shortened: as §1
[4] = target: T1, Estrogen receptor (Homo sapiens); assay: Competitive inhibition of ER-alpha (unknown origin)-GRIP1 interaction expressed in human HepG2 cells assessed as change in reporter gene activity after 40 hrs in presence of estradiol relative to control; type: cell-based; parameters: concentration or dose not given beside the values; procedure, shortened: as §2
[5] = target: T1, Estrogen receptor (Homo sapiens); assay: Competitive inhibition of ER-alpha (unknown origin)-GRIP1 interaction expressed in human HepG2 cells assessed as increase in reporter gene activity at <20 uM after 40 hrs in presence of estradiol relative to control; type: cell-based; parameters: scale not given: the % may be the effect or the level left; procedure, shortened: as §2
[6] = target: T1, Estrogen receptor (Homo sapiens); assay: Competitive inhibition of ER-alpha (unknown origin)-GRIP1 interaction expressed in human HepG2 cells assessed as increase in reporter gene activity at <20 uM after 40 hrs relative to control; type: cell-based; parameters: scale not given: the % may be the effect or the level left; procedure, shortened: as §2
[7] = target: T1, Estrogen receptor (Homo sapiens); assay: Inhibition of ER-alpha (unknown origin) transcriptional activity expressed in ER-negative human SKBR3 cells coexpressing ERE assessed as increase in reporter gene activity at 20 to 50 uM after 40 hrs relative to control; type: cell-based; parameters: scale not given: the % may be the effect or the level left; conditions: SK-BR-3; procedure, shortened: as §1
[8] = test system: HepG2; assay: Cytotoxicity against human HepG2 cells expressing ER-alpha coexpressing GRIP1 assessed as cell death at >50 uM in presence of estradiol; type: cell-based; procedure, shortened: as §2
[9] = test system: HepG2; assay: Cytotoxicity against human HepG2 cells expressing ER-alpha coexpressing GRIP1 assessed as cell death at >50 uM; type: cell-based; procedure, shortened: as §2
[10] = target: T1, Estrogen receptor (Homo sapiens); assay: Competitive inhibition of ER-alpha (unknown origin)-GRIP1 interaction expressed in human HepG2 cells assessed as increase in reporter gene activity at >50 uM after 40 hrs relative to control; type: cell-based; parameters: scale not given: the % may be the effect or the level left; procedure, shortened: as §2
[11] = target: T1, Estrogen receptor (Homo sapiens); assay: Inhibition of ER-alpha (unknown origin) transcriptional activity expressed in ER-negative human SKBR3 cells coexpressing ERE assessed as increase in reporter gene activity at >50 uM after 40 hrs relative to control; type: cell-based; parameters: scale not given: the % may be the effect or the level left; conditions: SK-BR-3; procedure, shortened: as §1
[12] = target: T1, Estrogen receptor (Homo sapiens); assay: Competitive inhibition of ER-alpha (unknown origin)-GRIP1 interaction expressed in human HepG2 cells assessed as decrease in reporter gene activity at >50 uM after 40 hrs in presence of estradiol relative to control; type: cell-based; parameters: scale not given: the % may be the effect or the level left; procedure, shortened: as §2
[13] = target: T1, Estrogen receptor (Homo sapiens); assay: Inhibition of ER-alpha (unknown origin) transcriptional activity expressed in ER-negative human SKBR3 cells coexpressing ERE assessed as change in reporter gene activity after 40 hrs relative to control; type: cell-based; parameters: concentration or dose not given beside the values; conditions: SK-BR-3; procedure, shortened: as §1
[14] = target: T1, Estrogen receptor (Homo sapiens); assay: Competitive inhibition of ER-alpha (unknown origin)-GRIP1 interaction expressed in human HepG2 cells assessed as decrease in reporter gene activity at less than 20 uM after 40 hrs relative to control; parameters: scale not given: the % may be the effect or the level left
[15] = target: T1, Estrogen receptor (Homo sapiens); assay: Competitive inhibition of ER-alpha (unknown origin)-GRIP1 interaction expressed in human HepG2 cells assessed as decrease in reporter gene activity at >50 uM after 40 hrs relative to control; type: cell-based; parameters: scale not given: the % may be the effect or the level left; procedure, shortened: as §2
[16] = target: T1, Estrogen receptor (Homo sapiens); assay: Competitive inhibition of ER-alpha (unknown origin)-GRIP1 interaction expressed in human HepG2 cells assessed as decrease in reporter gene activity at 20 to 50 uM after 40 hrs relative to control; type: cell-based; parameters: scale not given: the % may be the effect or the level left; procedure, shortened: as §2
[17] = target: T1, Estrogen receptor (Homo sapiens); assay: Competitive inhibition of ER-alpha (unknown origin)-GRIP1 interaction expressed in human HepG2 cells assessed as decrease in reporter gene activity at 20 to 50 uM after 40 hrs in presence of estradiol relative to control; type: cell-based; parameters: scale not given: the % may be the effect or the level left; procedure, shortened: as §2

SMILES	Activity [1] [%]	Activity [2] [%]	Activity [4] [%]	Activity [8]	Activity [9]	Activity [13] [%]	further results
CCOC(=O)COc1ccc(-c2ccc(O)c(Cc3ccc(-c4ccccc4)cc3)c2)cc1Cc1ccc(-c2ccccc2)cc1	< 20	< 20	< 20				Activity [3]: > 50%
CCOC(=O)COc1ccc(-c2ccc(OCCN(C)C)c(Cc3ccc4ccccc4c3)c2)cc1	< 20						Activity [5]: > 50%; Activity [6]: > 50%; Activity [3]: > 50%
CCOC(=O)COc1ccc(-c2ccc(O)c(Cc3ccc4ccccc4c3)c2)cc1	< 20		< 20	Toxic	Toxic		Activity [7]: > 50%; Activity [10]: > 50%
CCCCCCCc1cc(-c2ccc(OCC(=O)OCC)cc2)ccc1O	< 20		< 20	Toxic	Toxic		Activity [11]: > 50%; Activity [10]: > 50%
CCOC(=O)COc1ccc(-c2ccc(O)c(Cc3ccc4ccccc4c3)c2)cc1Cc1ccc2ccccc2c1	< 20	< 20	< 20				Activity [11]: > 50%
CCOC(=O)COc1ccc(-c2ccc(O)cc2)cc1Cc1ccc2ccccc2c1	< 20	< 20				< 20	Activity [12]: > 50%
CCOC(=O)COc1ccc(-c2ccc(O)cc2)cc1CC1CCCCC1	< 20	< 20	< 20				Activity [3]: > 50%
CCOC(=O)COc1ccc(-c2ccc(O)c(CC3CCCCC3)c2)cc1CC1CCCCC1	< 20	< 20	< 20	Toxic	Toxic	< 20	
CCOC(=O)COc1ccc(-c2ccc(OCCN(C)C)c(CC3CCCCC3)c2)cc1	< 20		< 20				Activity [7]: > 50%; Activity [14]: > 50%
CCOC(=O)COc1ccc(-c2ccc(OCCN(C)C)cc2)cc1Cc1ccc(-c2ccccc2)cc1	< 20		< 20	Toxic	Toxic	< 20	Activity [15]: > 50%
CCOC(=O)COc1ccc(-c2ccc(O)c(Cc3ccc(-c4ccccc4)cc3)c2)cc1	< 20					< 20	Activity [16]: > 50%; Activity [17]: > 50%
CCCCCCCc1cc(-c2ccc(O)cc2)ccc1OCC(=O)OCC	< 20	< 20	< 20			< 20	

From ChEMBL document CHEMBL3108721, “4,4'-Unsymmetrically substituted 3,3'-biphenyl alpha helical proteomimetics as potential coactivator binding inhibitors” (Bioorg Med Chem, 2014)
